Results published in ChEMBL document CHEMBL1649290, “Correlation of in vitro activity, serum levels, and in vivo efficacy of posaconazole against Rhizopus microsporus in a murine disseminated infection” (Antimicrob Agents Chemother, 2009).
In brackets after ≈: the same amount, converted by molar mass. Activity calls are given as the source filed them. The rule behind the calls is not given here.

Key:
[1] = Antifungal activity against Rhizopus microsporus IHEM 13311 by broth microdilution method; assay type: functional
Summary of the method: (§1)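 Clinical isolates kept at −80°C and subcultured on potato dextrose agar at 35°C before testing. MICs were determined by broth microdilution following the CLSI reference guidelines for filamentous fungi (molds), as part of a 15-strain panel tested against seven antifungal agents.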

[2] = Antifungal activity against Rhizopus microsporus IHEM 15210 by broth microdilution method; assay type: functional; summary of the method: as §1
[3] = Antifungal activity against Rhizopus microsporus UTHSC R-3466 by broth microdilution method; assay type: functional
Summary of the method: (§2)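 CLSI broth microdilution reference method for molds, run on clinical R. microsporus isolates. Isolates were stored at −80°C and subcultured on potato dextrose agar at 35°C before testing. Breakpoints: intermediate 2 μg/ml, resistant ≥4 μg/ml.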

[4] = Antifungal activity against Rhizopus microsporus UTHSC 03-1802 by broth microdilution method; assay type: functional; summary of the method: as §1
[5] = Antifungal activity against Rhizopus microsporus UTHSC 04-3294 by broth microdilution method; assay type: functional; summary of the method: as §1
[6] = Antifungal activity against Rhizopus microsporus UTHSC 07-371 by broth microdilution method; assay type: functional; summary of the method: as §1
[7] = Antifungal activity against Rhizopus microsporus UTHSC 01-983 by broth microdilution method; assay type: functional; summary of the method: as §2
[8] = Antifungal activity against Rhizopus microsporus FMR 3542 by broth microdilution method; assay type: functional; summary of the method: as §2
[9] = Antifungal activity against Rhizopus microsporus CBS 102277 by broth microdilution method; assay type: functional; summary of the method: as §2
[10] = Antifungal activity against Rhizopus microsporus IHEM 18821 by broth microdilution method; assay type: functional; summary of the method: as §1
[11] = Antifungal activity against Rhizopus microsporus IHEM 13267 by broth microdilution method; assay type: functional; summary of the method: as §1
[12] = Antifungal activity against Rhizopus microsporus IHEM 9503 by broth microdilution method; assay type: functional; summary of the method: as §1
[13] = Antifungal activity against Rhizopus microsporus IHEM 10123 by broth microdilution method; assay type: functional; summary of the method: as §1
[14] = Antifungal activity against Rhizopus microsporus IHEM 4770 by broth microdilution method; assay type: functional; summary of the method: as §1
[15] = Antifungal activity against Rhizopus microsporus IHEM 5234 by broth microdilution method; assay type: functional; summary of the method: as §2
[16] = Drug level in serum of OF1 mouse infected with Rhizopus microsporus FMR 3542 at 40 mg/kg, po QD measured after 3 hrs post last dose; assay type: ADME, organism-based; parameters: dose 40 mg/kg, route oral; settings: read-out: Drug uptake
Summary of the method: (§3)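 Immunosuppressed OF1 mice were infected i.v. (5 per group) and dosed orally at 40 mg/kg once daily or 20 mg/kg twice daily for 5 days. Sera were taken 3 h and 24 h after the last dose. Drug was measured by agar bioassay with Candida parapsilosis ATCC 22019 in yeast nitrogen broth, against standards of 0.125–10 μg/ml. Samples were run in duplicate, and the mean of four zone readings was read from the standard curve.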

[17] = Drug level in serum of OF1 mouse infected with Rhizopus microsporus UTHSC 01-983 at 20 mg/kg, po BID for 5 days measured after 3 hrs post last dose; assay type: ADME, organism-based; parameters: dose 20 mg/kg, route oral; settings: read-out: Drug uptake; summary of the method: as §3
[18] = Drug level in serum of OF1 mouse infected with Rhizopus microsporus UTHSC 01-983 at 40 mg/kg, po QD for 5 days measured after 3 hrs post last dose; assay type: ADME, organism-based; parameters: dose 40 mg/kg, route oral; settings: read-out: Drug uptake; summary of the method: as §3
[19] = Drug level in serum of OF1 mouse infected with Rhizopus microsporus FMR 3542 at 20 mg/kg, po BID for 5 days measured after 3 hrs post last dose; assay type: ADME, organism-based; parameters: dose 20 mg/kg, route oral; settings: read-out: Drug uptake; summary of the method: as §3
[20] = Drug level in serum of OF1 mouse infected with Rhizopus microsporus FMR 3542 at 40 mg/kg, po QD measured after 24 hrs post last dose; assay type: ADME, organism-based; parameters: dose 40 mg/kg, route oral; settings: read-out: Drug uptake; summary of the method: as §3
[21] = Drug level in serum of OF1 mouse infected with Rhizopus microsporus UTHSC 01-983 at 20 mg/kg, po BID for 5 days measured after 24 hrs post last dose; assay type: ADME, organism-based; parameters: dose 20 mg/kg, route oral; settings: read-out: Drug uptake; summary of the method: as §3
[22] = Drug level in serum of OF1 mouse infected with Rhizopus microsporus UTHSC 01-983 at 40 mg/kg, po QD for 5 days measured after 24 hrs post last dose; assay type: ADME, organism-based; parameters: dose 40 mg/kg, route oral; settings: read-out: Drug uptake; summary of the method: as §3
[23] = Drug level in serum of OF1 mouse infected with Rhizopus microsporus FMR 3542 at 20 mg/kg, po BID for 5 days measured after 24 hrs post last dose; assay type: ADME, organism-based; parameters: dose 20 mg/kg, route oral; settings: read-out: Drug uptake; summary of the method: as §3
Rhizopus microsporus [24] = assay: Antifungal activity against Rhizopus microsporus FMR 3542 infected in OF1 mouse assessed as reduction in fungal load in brain at 40 mg/kg, QD for 5 days; assay type: functional, organism-based; parameters: dose 40 mg/kg
Summary of the method: (§4)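 Male OF1 mice (30 g) were immunosuppressed 1 day before infection with cyclophosphamide 200 mg/kg i.p. plus 5-fluorouracil 150 mg/kg i.v., then given 2 × 10^3 CFU i.v. (IHEM 4770: 1 × 10^4 CFU). Oral dosing was 40 mg/kg once daily or 20 mg/kg twice daily, starting 24 h post-challenge; ceftazidime s.c. was given on days 1–7. […], 10 mice per group were killed, and brain and kidney homogenates were plated on PDA (18–24 h, 35°C) for CFU.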

Rhizopus microsporus [25] = assay: Antifungal activity against Rhizopus microsporus IHEM 4770 infected in OF1 mouse assessed as reduction in fungal load in brain at 40 mg/kg, QD for 5 days; assay type: functional, organism-based; parameters: dose 40 mg/kg; summary of the method: as §4
Rhizopus microsporus [26] = assay: Antifungal activity against Rhizopus microsporus IHEM 4770 infected in OF1 mouse assessed as reduction in fungal load in brain at 20 mg/kg, QD for 5 days; assay type: functional, organism-based; parameters: dose 20 mg/kg
Rhizopus microsporus [27] = assay: Antifungal activity against Rhizopus microsporus UTHSC 01-983 infected in OF1 mouse assessed as reduction in fungal load in brain at 20 mg/kg, QD for 5 days; assay type: functional, organism-based; parameters: dose 20 mg/kg
Rhizopus microsporus [28] = assay: Antifungal activity against Rhizopus microsporus UTHSC R-3466 infected in OF1 mouse assessed as reduction in fungal load in kidney at 20 mg/kg, QD for 5 days; assay type: functional, organism-based; parameters: dose 20 mg/kg

Structure (SMILES) | MIC [1] [µg/mL] | MIC [2] [µg/mL] | MIC [3] [µg/mL] | MIC [4] [µg/mL] | MIC [5] [µg/mL] | MIC [6] [µg/mL] | MIC [7] [µg/mL] | MIC [8] [µg/mL] | MIC [9] [µg/mL] | MIC [10] [µg/mL] | MIC [11] [µg/mL] | MIC [12] [µg/mL] | MIC [13] [µg/mL] | MIC [14] [µg/mL] | MIC [15] [µg/mL] | further results
CCC(C)n1ncn(-c2ccc(N3CCN(c4ccc(OCC5COC(Cn6cncn6)(c6ccc(Cl)cc6Cl)O5)cc4)CC3)cc2)c1=O (stereo not drawn) | 1 (≈ 1.42 µM) | 1 (≈ 1.42 µM) | 1 (≈ 1.42 µM) | 1 (≈ 1.42 µM) | 1 (≈ 1.42 µM) | 1 (≈ 1.42 µM) | 1 (≈ 1.42 µM) | 1 (≈ 1.42 µM) | 1 (≈ 1.42 µM) | 2 (≈ 2.83 µM) | 1 (≈ 1.42 µM) | 4 (≈ 5.67 µM) | 2 (≈ 2.83 µM) | 2 (≈ 2.83 µM) | 1 (≈ 1.42 µM) | –
CC[C@@H]([C@H](C)O)n1ncn(-c2ccc(N3CCN(c4ccc(OC[C@@H]5CO[C@@](Cn6cncn6)(c6ccc(F)cc6F)C5)cc4)CC3)cc2)c1=O [POSACONAZOLE] | 0.5 (≈ 0.713 µM) | 0.5 (≈ 0.713 µM) | 0.25 (≈ 0.357 µM) | 0.25 (≈ 0.357 µM) | 0.25 (≈ 0.357 µM) | 0.25 (≈ 0.357 µM) | 0.25 (≈ 0.357 µM) | 2 (≈ 2.85 µM) | 0.5 (≈ 0.713 µM) | 1 (≈ 1.43 µM) | 0.5 (≈ 0.713 µM) | 0.5 (≈ 0.713 µM) | 1 (≈ 1.43 µM) | 2 (≈ 2.85 µM) | 0.25 (≈ 0.357 µM) | concentration at 3 h [16]: 5310 ng/mL; concentration at 3 h [17]: 7600 ng/mL; concentration at 3 h [18]: 5960 ng/mL; concentration at 3 h [19]: 8040 ng/mL; concentration at 24 h [20]: 950 ng/mL; concentration at 24 h [21]: 2040 ng/mL; concentration at 24 h [22]: 1050 ng/mL; concentration at 24 h [23]: 2150 ng/mL; Activity (Rhizopus microsporus [24]): Active; Activity (Rhizopus microsporus [25]): Active; Activity (Rhizopus microsporus [26]): Active; Activity (Rhizopus microsporus [27]): Active; Activity (Rhizopus microsporus [28]): Active
C[C@@H](c1ncncc1F)[C@](O)(Cn1cncn1)c1ccc(F)cc1F | – | – | 4 (≈ 11.5 µM) | – | – | – | 4 (≈ 11.5 µM) | 4 (≈ 11.5 µM) | 4 (≈ 11.5 µM) | – | – | – | – | – | 4 (≈ 11.5 µM) | –
C[C@@H]1[C@H](O)[C@@H](C)/C=C/C=C/C=C/C=C/C=C/C=C/C=C/[C@H](O[C@@H]2O[C@H](C)[C@@H](O)[C@H](N)[C@@H]2O)C[C@@H]2O[C@](O)(C[C@@H](O)C[C@@H](O)[C@H](O)CC[C@@H](O)C[C@@H](O)CC(=O)O[C@H]1C)C[C@H](O)[C@H]2C(=O)O | 0.5 (≈ 0.541 µM) | 0.5 (≈ 0.541 µM) | 0.5 (≈ 0.541 µM) | 1 (≈ 1.08 µM) | 1 (≈ 1.08 µM) | 1 (≈ 1.08 µM) | 0.5 (≈ 0.541 µM) | 0.5 (≈ 0.541 µM) | 0.5 (≈ 0.541 µM) | 0.5 (≈ 0.541 µM) | 0.5 (≈ 0.541 µM) | 0.5 (≈ 0.541 µM) | 0.5 (≈ 0.541 µM) | 0.5 (≈ 0.541 µM) | 0.5 (≈ 0.541 µM) | –
